The results in this text go back to ChEMBL document CHEMBL1671698, “Is the recommended once-daily dose of lamivudine optimal in West African HIV-infected children?” (Antimicrob Agents Chemother, 2010).

As a reminder, the Cmax is the maximum level reached in the sampled fluid or tissue. Broadly, the AUC is the area under the concentration-time curve, a measure of exposure.

Series [1] is described as follows: Cmax in HIV-1 infected children aged 2.5 to 14 years at 8 mg/kg, po every 24 hrs coadministered with 240 mg/m2 of didanosine and efavirenz by HPLC. It is filed as ADME, organism-based. Set-up: dose 8 mg/kg, route oral. Particulars: human, in vivo. Put shortly: (§1)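 Treatment-naive children took once-daily oral lamivudine at 8 mg/kg (tablets or solution) at 6 p.m. without food, with didanosine 240 mg/m2 and weight-banded efavirenz. Blood was drawn after 15 days (38 children) or 2–5 months (11 children), either predose plus 1 and 3 h, or predose through 24 h. Plasma was kept at −70°C and assayed by HPLC-UV (LLOQ 0.025 mg/liter). Data were fitted with a two-compartment population model in NONMEM using FOCE.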

Series [2] can be described thus: AUC (0 to tau) in HIV-1 infected children aged 2.5 to 14 years at 8 mg/kg, po every 24 hrs coadministered with 240 mg/m2 of didanosine and efavirenz by HPLC. It counts as ADME, organism-based. Details: dose 8 mg/kg, route oral. Particulars: human, plasma. Put shortly:
as §1

Series [3] in a line: Cmax in HIV-1 infected children aged 6.9 years at 4 mg/kg, po every 12 hrs coadministered with nevirapine and stavudine by HPLC. It is filed as ADME, organism-based. Details: dose 4 mg/kg, route oral. Particulars: human, in vivo.
A short description of series [4]: AUC (0 to tau) in HIV-1 infected children aged 6.9 years at 4 mg/kg, po every 12 hrs coadministered with nevirapine and stavudine by HPLC. It is filed as ADME, organism-based. Details: dose 4 mg/kg, route oral. Particulars: human, plasma.
A short description of series [5]: Cmax in HIV-1 infected children aged 2.5 to 4.8 years at 4 mg/kg, po every 12 hrs by HPLC. Particulars: human, in vivo. Set-up: dose 4 mg/kg, route oral. It is filed as ADME, organism-based.
Series [6] in a line: AUC (0 to tau) in HIV-1 infected children aged 2.5 to 4.8 years at 4 mg/kg, po every 12 hrs by HPLC. It counts as ADME, organism-based. Details: dose 4 mg/kg, route oral. Particulars: human, plasma.
Series [7] in a line: Cmax in HIV-1 infected children aged 8.5 to 12.3 years at 4 mg/kg, po every 12 hrs by HPLC. Set-up: dose 4 mg/kg, route oral. Particulars: human, in vivo. It is filed as ADME, organism-based.
The nature of series [8]: AUC (0 to tau) in HIV-1 infected children aged 8.5 to 12.3 years at 4 mg/kg, po every 12 hrs by HPLC. It counts as ADME, organism-based. Details: dose 4 mg/kg, route oral. Particulars: human, plasma.
A short description of series [9]: Cmax in HIV-1 infected children aged 2.1 to 12.8 years at 4 mg/kg, po every 12 hrs coadministered with 8 mg/kg abacavir by HPLC. It counts as ADME, organism-based. Set-up: dose 4 mg/kg, route oral. Particulars: human, in vivo.
Series [10] in a line: AUC (0 to tau) in HIV-1 infected children aged 2.1 to 12.8 years at 4 mg/kg, po every 12 hrs coadministered with 8 mg/kg abacavir by HPLC. Particulars: human, plasma. It is filed as ADME, organism-based.
A short description of series [11]: AUC in HIV-1 infected children with body weight <17 kg at 8 mg/kg, po every 24 hrs coadministered with 240 mg/m2 of didanosine and efavirenz by HPLC. It is filed as ADME, organism-based. Set-up: dose 8 mg/kg, route oral. Particulars: human, plasma.
The nature of series [12]: AUC in HIV-1 infected children with body weight >17 kg at 8 mg/kg, po every 24 hrs coadministered with 240 mg/m2 of didanosine and efavirenz by HPLC. It counts as ADME, organism-based. Set-up: dose 8 mg/kg, route oral. Particulars: human, plasma.
In series [13] the test system is Homo sapiens. In words: AUC in HIV-1 infected children with body weight <17 kg at 10 mg/kg, po every 24 hrs coadministered with 240 mg/m2 of didanosine and efavirenz by HPLC. It counts as ADME, organism-based, Plasma. Set-up: dose 10 mg/kg, route oral. Particulars: in vivo.
Series [14] in a line: Cmax in HIV-1 infected children aged 2.1 to 12.8 years at 8 mg/kg, po every 24 hrs coadministered with 8 mg/kg abacavir by HPLC. Particulars: human, in vivo.
Series [15] in a line: AUC (0 to tau) in HIV-1 infected children aged 2.1 to 12.8 years at 8 mg/kg, po every 24 hrs coadministered with 8 mg/kg abacavir by HPLC. Particulars: human, plasma.

Molecules are shown by their SMILES.

As for `Nc1ccn([C@@H]2CS[C@H](CO)O2)c(=O)n1` [LAMIVUDINE], the Cmax amounted to 1700 ng/mL in series [1]; 1330 ng/mL in series [3]; 980 ng/mL in [5]; 1840 ng/mL in [7]; 1110 ng/mL in series [9]; 2090 ng/mL in series [14]. Further, the AUC tau at 24 h was determined as 7800 ng·h/mL in series [2] and 9800 ng·h/mL in series [15]. The AUC tau at 12 h in [4] was found to be 5420 ng·h/mL; in series [6] it was 3710 ng·h/mL; in series [8] it was 6540 ng·h/mL; in series [10], 4440 ng·h/mL. Further, the area under the curve (AUC) at 24 h in series [11] was found to be 8100 ng·h/mL; in series [12], 9100 ng·h/mL. For the same compound, the area under the curve (AUC) in series [13] was 9.8 mg·h/L.
